High-throughput results as filed in PubChem BioAssay.
Hep lipid drop = modulators of hepatic lipid droplet formation. 240,000 tested, 0.4% active. inhibition, % at 6.5 µM. AML12 mouse hepatocytes, oleate lipid droplets, BODIPY imaging;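 active = lipid droplet intensity inhibited by at least 50%, with more than 500 cells counted; inconclusive = wells with under 300 cells, treated as cytotoxic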
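Material – AML12 mouse liver cells · Also added – oleate loading, 100 µM · Compound dosing – 6.5 µM single-point dosing · Times – overnight treatment with compound plus oleate · Measured by – fluorescence imaging, 20x objective, two fields per well · Read-out – percent inhibition of filter-corrected integrated lipid droplet intensity per well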
MPTP block = blocks calcium-induced mitochondrial swelling | 360,000 tested, 1.4% active | inhibition, % at 10 µM | isolated mouse mitochondria, Ca2+ swelling absorbance, 30 min;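 active = inhibition of 50% or more, scaled per plate between neutral and stimulator controls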;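 also: 0% = DMSO wells given calcium and 100% = 1 mM EGTA wells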
DTT redox prof = compounds producing H2O2 with reducing agent – biochemical, NIH compound library profiling, artefact control for MLSCN library redox annotation, primary screen; DTT-dependent redox cycling H2O2, phenol red/HRP absorbance; 100% = 100 µM peroxide control, 0% = buffer; activation, % at 10 µM; 200,000 tested, 0.03% active; AID 878;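 active = activation of at least 50% relative to the plate's high and low controls in the primary single-dose screen; inactive = activation below 50%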;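 also: compound incubated with DTT at 0.8 mM final as the reducing agent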
L major viab = Leishmania major promastigote growth inhibition. 200,000 tested, 9% active. Leishmania major promastigotes, resazurin fluorescence viability. AID 1063. inhibition, % at 10 µM; in the data active = inhibition above about 50%;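 also: promastigotes grown with compound for 44 hours at 28 °C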
T cruzi repl = blocks replication of Trypanosoma cruzi; AID 1885; inhibition, % (no concentration beside the values); 300,000 tested, 1.4% active; T. cruzi beta-gal in NIH3T3, luminescence, 90 h;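 active = mean inhibition across valid replicates above about 55%, limit read from the data; inconclusive = mean below that limit but half or more replicates reach it; inactive = mean below it, under half of replicates reach it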;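 also: signal also drops with host cell toxicity which is not excluded here; 0% = plate median of DMSO wells and 100% = zero luminescence signal; higher percent means less beta-gal luminescence so fewer parasites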
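System – NIH/3T3 host cells with β-galactosidase reporter T. cruzi · Doses – single 50 nL compound addition per well in DMSO · Reagent – 5000 T. cruzi trypomastigotes/well · Medium – Low-serum DMEM with 2% FBS · Timing – ≥90 h infection period, 3 h prior cell attachment · Evaluation – parasite load inhibition, % · Technique – GalScreen luminescence, 60 min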
* = called active by the depositor; ? = inconclusive; . = not tested or not shown. Only a selection was taken, and hits are over-represented in it overall.

SMILES	Hep lipid drop	MPTP block	DTT redox prof	L major viab	T cruzi repl
CC1=NN(c2ccccc2)C(=O)/C1=C\c1ccc(Br)s1	-7	14	-1	54*	-1
COc1ccc(-c2c(C(C)=O)c(C)nc3sc4c(=N)n(N)cnc4c23)cc1	1	7	0	62*	20
Cc1ccc(NC(=O)c2ccc(NCCCN3CCC(C)CC3)c([N+](=O)[O-])c2)cc1F	-69	12	-1	84*	0
CN1CCN(C(=O)CSc2nc(-c3cccs3)cc(-c3cccs3)c2C#N)CC1	.	0	0	66*	26
CCCCN1C(C)=CC(=C2C(=O)c3ccccc3C2=O)C=C1C	3	0	-1	49	16
O=C(Nc1ccc(Cl)cc1)C1Cc2c(-c3cccc(F)c3)ccnc2O1 (stereo unspecified)	.	3	.	.	.
O=C(COc1ccccc1)Nc1ccncc1	12	-4	0	15	-12
CN(CC(=O)Nc1ccc(C(N)=O)cc1)CC(=O)Nc1ccccc1Cl	4	0	.	51*	2
CCOC(=O)C1(CCOc2ccccc2)CCN(Cc2cnc(SC)nc2)CC1	-23	1	0	86*	11
Cc1cc(N2CCN(Cc3nc(-c4ccc(Cl)cc4)oc3C)CC2)cc(C)n1	4	19	.	.	19
CN1CCN(C(CNC(=O)C(=O)Nc2ccc3c(c2)OCCO3)c2ccc(F)cc2)CC1 (stereo unspecified)	.	0	.	.	62*
CC/C(=N\NC(=O)c1ccncc1)C12CC3CC(CC(C3)C1)C2	15	3	0	89*	-4
O=C(c1cc([N+](=O)[O-])cc([N+](=O)[O-])c1)N(Cc1nnc(-c2ccccc2Cl)o1)C1CC1	-6	-3	-1	82*	75*
c1ccc(Cn2nnnc2C(c2cccs2)N2CCc3ccccc3C2)cc1 (stereo unspecified)	-30	1	3	51*	42
CCOC(=O)C1=C(C)NC(C)=C(C(=O)OCC)C1c1ccc(OC)cc1	.	0	0	65*	10
N#CC1=C(N)Nc2ncnn2C1c1ccccc1 (stereo unspecified)	0	.	0	57*	3
O=C1NC(=O)C2(CCCCC2C2CCCCC2)N1 (stereo unspecified)	.	0	.	.	.
CC(C)n1c(NCc2cc(Cl)ccc2O)nc2ccccc21	.	5	-1	66*	9
CSCCC(NC(=O)/C(=C\c1ccc(Cl)cc1)NC(=O)c1ccccc1)C(=O)O (stereo unspecified)	-7	0	0	8	-6
OC(c1ccccc1)c1cccnc1 (stereo unspecified)	24	0	-1	-4	-26
Cc1ccc2cc3cc(C(=O)NCCN4CCOCC4)oc3nc2c1	-13	1	1	70*	3
CN(CCCC(=O)N1CCN(c2ncccn2)CC1)S(=O)(=O)c1ccc(F)cc1	.	0	.	.	.
COc1ccc2cc(C(c3nnnn3C3CCCC3)N3CCc4ccccc4C3)c(=O)[nH]c2c1 (stereo unspecified)	.	-1	0	82*	31
COc1ccc(C(=O)OC2CCCCC2CN(C)C)cc1 (stereo unspecified)	10	1	.	.	20
Nc1cc2c3c(cccc3c1)C(=O)N(CCN1CCCC1)C2=O	?	-2	.	.	78*
SMILES	Hep lipid drop	MPTP block	DTT redox prof	L major viab	T cruzi repl
CCOc1ccccc1CN1CCN(Cc2csc(C(C)=O)c2)CC1CCO (stereo unspecified)	-13	-1	-1	73*	17
O=C1CCCC2=C1C(c1ccco1)Nc1ccc(C(=O)c3ccccc3)cc1N2 (stereo unspecified)	.	-2	0	73*	6
N#Cc1c(-c2ccco2)cc(-c2ccccn2)nc1N	17	-1	-1	78*	-18
Cc1onc(-c2ccccc2)c1C(=O)N/N=C(\N)COc1ccc(Cl)cc1	-1	0	2	-4	-8
Cn1cc(-c2coc3c(C(=O)NCc4cccs4)cccc23)cn1	.	0	.	.	.
COc1cc(/C=N/NC(=O)CCN2CCN(c3ccccc3)CC2)cc(OC)c1OC	23	1	0	-4	7
CCOc1ccc(S(=O)(=O)n2cc(-c3ccccc3)c(N)n2)cc1	.	1	1	-5	2
CCOc1ccc2nc(NC(=O)c3ccccn3)sc2c1	0	2	.	.	46
Cc1cc(C)n2c(SCC(=O)NC3CCCCC3)nnc2n1	0	-1	0	-1	-14
CCc1ccc(N(C(=O)CCC(=O)Nc2cc(C)on2)C(C(=O)NC2CCCC2)c2ccco2)cc1 (stereo unspecified)	11	-2	-1	96*	-11
CSc1ccc(CN2CCC(C(=O)NCc3ccc(C)cc3)CC2)cc1	-17	0	0	92*	10
O=C(NCCCCCCNC(=O)OCc1ccccc1)OCc1ccccc1	.	3	.	.	.
CCO[C@H]1OC(C(=O)N2CCN(Cc3ccc4c(c3)OCO4)CC2)=C[C@@H](c2cn(C(C)=O)c3ccccc23)[C@@H]1CCCO	-5	-2	0	47	7
CCOc1cc(/C=N/NC(=O)c2ccc(N(C)S(=O)(=O)c3ccccc3)cc2)ccc1OC	.	1	.	.	-3
Cc1cccc(NC(=O)N2CCN(Cc3ccc4c(c3)OCO4)CC2)c1C	0	0	0	56*	11
Cc1cc2oc(C(=O)N(Cc3ccccc3)C3CCS(=O)(=O)C3)cc(=O)c2cc1Cl (stereo unspecified)	2	-3	0	50*	21
O=C(NC1CC1)c1sc2cc(Cl)ccc2c1Cl	.	-1	.	.	-5
O=S(=O)(c1ccc2c(c1)OCCO2)N1CCC(n2cnc3cc(F)ccc32)CC1	.	7	-1	69*	-4
Cc1nc2ccccc2c(=O)n1NC(=O)c1c(O)c2ccccc2n(C)c1=O	-3	.	.	.	.
COc1ccccc1N1CCN(C(CNC(=O)c2ccco2)c2cccnc2)CC1 (stereo unspecified)	11	1	0	81*	29
CCn1c(SCC(=O)NC2CCCc3ccccc32)nnc1-c1ccncc1 (stereo unspecified)	-17	1	0	-5	11
CC[C@@H](C)[C@H](CN[C@H](CNC)C(C)C)NC[C@@H](C)c1ccc(CC(C)C)cc1	1	5	.	.	37
C=C(C)COc1ccc(-c2[nH]ncc2Oc2cccc(OC)c2)c(O)c1	-16	7	0	74*	-4
COc1ccc(C(=O)OCC(=O)NC2CC2)cc1F	.	0	.	.	.
